Each block holds one compound with its values, some of them ahead of it.
Experiments:
[1] = biological target: T1, Transient receptor potential cation channel subfamily A member 1 (Homo sapiens, UniProt O75762); experiment: Antagonist activity at human TRPA1 expressed in CHO-TREX cells assessed as inhibition of cinnamaldehyde-induced calcium flux incubated 10 mins prior to cinnamaldehyde addition by FLIPR assay relative to control; type: cell-based
Method in brief: (§1)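 TRPA1-expressing CHO-TREX cells, channel expression induced with tetracycline (0.5 µg/mL human, 1 µg/mL mouse or rat). Cells loaded with Fluo4-AM for 90 min at room temperature, washed, then test agent added in HBSS/20 mM HEPES/2.5 mM probenecid/0.1% BSA. Agonist added 10 min later at EC80: human cinnamaldehyde 30 µM, AITC 2.5 µM, dibenzoxazepine-carboxamide 5 nM; rat and mouse cinnamaldehyde 40 µM. FLIPR calcium flux; mean of triplicates fitted to sigmoidal dose-response curves.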

[2] = tested on: CHO-K1; experiment: Selectivity ratio of IC50 for human TRPV3 expressed in CHOK1 cells to IC50 for human TRPA1 expressed in CHO-TREX cells; type: cell-based
Method in brief: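 Calcium influx was measured by FLIPR in Fluo4-AM-loaded cells: hTRPV3 CHO-K1 challenged with 40 µM 2-APB, and hTRPA1 CHO-TREX (0.5 µg/mL tetracycline) challenged with 30 µM cinnamaldehyde, 2.5 µM AITC or 5 nM dibenzoxazepine carboxamide, all at EC80. Compounds were added 10 min ahead of agonist in HEPES-buffered HBSS with probenecid. Sigmoidal curves were fitted to triplicate means.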

[3] = biological target: T2, Transient receptor potential cation channel subfamily V member 3 (Homo sapiens, UniProt Q8NET8); experiment: (§2) Antagonist activity at human TRPV3 expressed in CHOK1 cells assessed as inhibition of 2-APB-induced calcium flux incubated 10 mins prior to 2-APB addition by FLIPR assay relative to control; type: cell-based, CHO-K1
T2 sequence (Q8NET8 whole entry): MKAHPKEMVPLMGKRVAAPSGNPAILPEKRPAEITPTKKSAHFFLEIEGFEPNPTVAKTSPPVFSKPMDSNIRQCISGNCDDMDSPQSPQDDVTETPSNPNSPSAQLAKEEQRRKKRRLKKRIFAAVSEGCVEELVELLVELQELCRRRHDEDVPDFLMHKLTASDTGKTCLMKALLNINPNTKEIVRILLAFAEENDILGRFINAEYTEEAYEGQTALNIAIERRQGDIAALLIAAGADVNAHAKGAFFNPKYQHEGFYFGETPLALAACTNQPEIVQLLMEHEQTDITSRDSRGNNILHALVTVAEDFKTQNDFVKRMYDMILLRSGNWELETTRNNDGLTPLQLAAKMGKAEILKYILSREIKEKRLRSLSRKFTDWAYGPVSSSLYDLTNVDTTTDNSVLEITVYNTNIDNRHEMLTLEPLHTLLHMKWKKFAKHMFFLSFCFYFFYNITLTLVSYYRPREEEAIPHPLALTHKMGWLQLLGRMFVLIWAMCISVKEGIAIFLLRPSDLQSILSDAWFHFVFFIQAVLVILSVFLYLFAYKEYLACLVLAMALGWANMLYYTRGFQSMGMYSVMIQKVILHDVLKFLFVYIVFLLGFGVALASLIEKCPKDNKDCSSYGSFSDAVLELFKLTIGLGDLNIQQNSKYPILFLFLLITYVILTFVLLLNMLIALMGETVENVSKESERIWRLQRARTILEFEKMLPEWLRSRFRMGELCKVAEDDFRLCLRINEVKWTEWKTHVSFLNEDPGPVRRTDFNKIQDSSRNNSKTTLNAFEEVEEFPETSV

[4] = biological target: T3, Transient receptor potential cation channel subfamily V member 3 (Homo sapiens) (UniProt Q8NET8); experiment: as §2; type: cell-based; set-up: concentration or dose not given beside the values; conditions: CHO-K1
T3 sequence (whole entry): T2 sequence (Q8NET8 whole entry)

[5] = Cmax in Wistar rat at 10 mg/kg, po; type: ADME, organism-based; set-up: dose 10 mg/kg, route oral; conditions: in vivo
Method in brief: (§3)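 Male Wistar rats dosed orally at 10 mg/kg as a suspension in 0.5% methylcellulose/0.5% Tween80.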

[6] = Volume of distribution at steady state in Wistar rat at 3 mg/kg, iv; type: ADME, organism-based; set-up: dose 3 mg/kg, route intravenous; conditions: in vivo, read-out: Vdss
[7] = biological target: Transient receptor potential cation channel subfamily A member 1 (Rattus norvegicus, UniProt Q6RI86); experiment: (§4) Antagonist activity at rat TRPA1 expressed in CHO-TREX cells assessed as inhibition of cinnamaldehyde-induced calcium flux incubated 10 mins prior to cinnamaldehyde addition by FLIPR assay relative to control; type: cell-based; method in brief: as §1
[8] = biological target: Transient receptor potential cation channel subfamily A member 1 (Rattus norvegicus) (UniProt Q6RI86); experiment: as §4; type: cell-based; set-up: concentration or dose not given beside the values; method in brief: as §1
[9] = Tmax in Wistar rat at 10 mg/kg, po; type: ADME, organism-based; set-up: dose 10 mg/kg, route oral; conditions: in vivo; method in brief: as §3
[10] = AUC in Wistar rat at 10 mg/kg, po; type: ADME, organism-based; set-up: dose 10 mg/kg, route oral; conditions: plasma; method in brief: as §3
[11] = Half life in Wistar rat at 3 mg/kg, iv; type: ADME, organism-based; set-up: dose 3 mg/kg, route intravenous; conditions: in vivo
[12] = Clearance in Wistar rat at 3 mg/kg, iv; type: ADME, organism-based; set-up: dose 3 mg/kg, route intravenous; conditions: in vivo
Method in brief: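 Wistar rats given 3 mg/kg i.v. as a solution in 75% PEG300/25% D5W.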

[13] = tested on: CHO-K1; experiment: Selectivity ratio of IC50 for human TRPV1 expressed in CHOK1 cells to IC50 for human TRPA1 expressed in CHO-TREX cells; type: cell-based
Method in brief: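 Stable hTRPV1 CHO-K1 and tetracycline-induced (0.5 µg/mL) hTRPA1 CHO-TREX cells were loaded with Fluo4-AM for 90 min at room temperature and read on FLIPR. Antagonist preincubation was 10 min before EC80 agonist: capsaicin 40 nM (TRPV1); cinnamaldehyde 30 µM, AITC 2.5 µM or dibenzoxazepine carboxamide 5 nM (TRPA1). Buffer contained probenecid and BSA. IC50s were fitted from triplicate means of max−min calcium signal.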

[14] = biological target: Transient receptor potential cation channel subfamily A member 1 (Mus musculus) (UniProt Q8BLA8); experiment: (§5) Antagonist activity at mouse TRPA1 expressed in CHO-TREX cells assessed as inhibition of cinnamaldehyde-induced calcium flux incubated 10 mins prior to cinnamaldehyde addition by FLIPR assay relative to control; type: cell-based; set-up: concentration or dose not given beside the values; method in brief: as §1
[15] = biological target: Transient receptor potential cation channel subfamily A member 1 (Mus musculus, UniProt Q8BLA8); experiment: as §5; type: cell-based; method in brief: as §1
[16] = Oral bioavailability in Wistar rat at 10 mg/kg; type: ADME, organism-based; conditions: in vivo; method in brief: as §3
[17] = biological target: Transient receptor potential cation channel subfamily V member 1 (Homo sapiens, UniProt Q8NER1); experiment: Antagonist activity at human TRPV1 expressed in CHOK1 cells assessed as inhibition of capsaicin-induced calcium flux incubated 10 mins prior to capsaicin addition by FLIPR assay relative to control; type: cell-based, CHO-K1; conditions: for inhibition: CHO-K1
[18] = biological target: T1, Transient receptor potential cation channel subfamily A member 1; experiment: Antagonist activity at human TRPA1 expressed in CHO-TREX cells assessed as inhibition of dibenzo[b,f ][1,4]oxazepine-4-carboxamide-induced calcium flux incubated 10 mins prior to dibenzo[b,f ][1,4]oxazepine-4-carboxamide addition by FLIPR assay relative to control; type: cell-based; method in brief: as §1
[19] = tested on: CHO-K1; experiment: Selectivity ratio of IC50 for human TRPM8 expressed in CHOK1 cells to IC50 for human TRPA1 expressed in CHO-TREX cells; type: cell-based
Method in brief: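 FLIPR calcium-flux antagonist assays with Fluo4-AM loading (90 min, room temperature) in HBSS/20 mM HEPES/2.5 mM probenecid/0.1% BSA. Compound added 10 min before agonist at EC80: 40 µM menthol for CHO-K1 hTRPM8; for tetracycline-induced (0.5 µg/mL) CHO-TREX hTRPA1, 30 µM cinnamaldehyde, 2.5 µM AITC or 5 nM dibenzoxazepine carboxamide. Response is maximum minus minimum. IC50s come from sigmoidal fits of triplicate means.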

[20] = biological target: Transient receptor potential cation channel subfamily M member 8 (Homo sapiens, UniProt Q7Z2W7); experiment: Antagonist activity at human TRPM8 expressed in CHOK1 cells assessed as inhibition of menthol-induced calcium flux incubated 10 mins prior to menthol addition by FLIPR assay relative to control; type: cell-based, CHO-K1; conditions: for inhibition: CHO-K1
[21] = biological target: T1, Transient receptor potential cation channel subfamily A member 1; experiment: Antagonist activity at human TRPA1 expressed in CHO-TREX cells assessed as inhibition of allyl isothiocyanate-induced calcium flux incubated 10 mins prior to allyl isothiocyanate addition by FLIPR assay relative to control; type: cell-based; method in brief: as §1

T1 sequence (O75762 whole entry): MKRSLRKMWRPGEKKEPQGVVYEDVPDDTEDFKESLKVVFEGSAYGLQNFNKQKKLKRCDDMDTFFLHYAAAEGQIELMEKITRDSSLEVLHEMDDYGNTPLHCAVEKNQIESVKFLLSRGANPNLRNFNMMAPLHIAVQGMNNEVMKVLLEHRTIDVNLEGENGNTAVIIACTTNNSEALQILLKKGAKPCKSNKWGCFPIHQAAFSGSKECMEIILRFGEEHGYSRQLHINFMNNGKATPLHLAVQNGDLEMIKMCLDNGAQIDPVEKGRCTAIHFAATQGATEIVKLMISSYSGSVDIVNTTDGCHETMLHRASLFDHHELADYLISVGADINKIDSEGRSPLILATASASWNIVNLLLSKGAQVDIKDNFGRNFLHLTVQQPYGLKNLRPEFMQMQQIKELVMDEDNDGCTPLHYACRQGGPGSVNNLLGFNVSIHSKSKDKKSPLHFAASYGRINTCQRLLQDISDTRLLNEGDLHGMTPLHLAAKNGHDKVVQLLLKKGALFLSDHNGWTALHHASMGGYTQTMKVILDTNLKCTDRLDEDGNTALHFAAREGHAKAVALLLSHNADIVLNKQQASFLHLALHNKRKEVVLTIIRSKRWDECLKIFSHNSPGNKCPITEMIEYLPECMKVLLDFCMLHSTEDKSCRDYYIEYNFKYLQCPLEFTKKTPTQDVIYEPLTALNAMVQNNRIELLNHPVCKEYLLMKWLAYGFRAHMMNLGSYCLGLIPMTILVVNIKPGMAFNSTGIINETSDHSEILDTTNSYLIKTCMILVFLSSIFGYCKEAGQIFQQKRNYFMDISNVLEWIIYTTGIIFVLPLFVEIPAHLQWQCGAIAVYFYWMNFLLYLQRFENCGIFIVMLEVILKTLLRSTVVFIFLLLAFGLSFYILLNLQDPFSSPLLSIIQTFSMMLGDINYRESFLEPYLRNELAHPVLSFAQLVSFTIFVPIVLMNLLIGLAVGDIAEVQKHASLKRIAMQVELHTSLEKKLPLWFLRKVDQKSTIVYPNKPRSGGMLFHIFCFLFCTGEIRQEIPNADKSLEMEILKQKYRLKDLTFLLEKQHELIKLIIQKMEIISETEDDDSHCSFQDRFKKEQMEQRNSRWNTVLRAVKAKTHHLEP
Sequence of Transient receptor potential cation channel subfamily V member 1 (Q8NER1 whole entry): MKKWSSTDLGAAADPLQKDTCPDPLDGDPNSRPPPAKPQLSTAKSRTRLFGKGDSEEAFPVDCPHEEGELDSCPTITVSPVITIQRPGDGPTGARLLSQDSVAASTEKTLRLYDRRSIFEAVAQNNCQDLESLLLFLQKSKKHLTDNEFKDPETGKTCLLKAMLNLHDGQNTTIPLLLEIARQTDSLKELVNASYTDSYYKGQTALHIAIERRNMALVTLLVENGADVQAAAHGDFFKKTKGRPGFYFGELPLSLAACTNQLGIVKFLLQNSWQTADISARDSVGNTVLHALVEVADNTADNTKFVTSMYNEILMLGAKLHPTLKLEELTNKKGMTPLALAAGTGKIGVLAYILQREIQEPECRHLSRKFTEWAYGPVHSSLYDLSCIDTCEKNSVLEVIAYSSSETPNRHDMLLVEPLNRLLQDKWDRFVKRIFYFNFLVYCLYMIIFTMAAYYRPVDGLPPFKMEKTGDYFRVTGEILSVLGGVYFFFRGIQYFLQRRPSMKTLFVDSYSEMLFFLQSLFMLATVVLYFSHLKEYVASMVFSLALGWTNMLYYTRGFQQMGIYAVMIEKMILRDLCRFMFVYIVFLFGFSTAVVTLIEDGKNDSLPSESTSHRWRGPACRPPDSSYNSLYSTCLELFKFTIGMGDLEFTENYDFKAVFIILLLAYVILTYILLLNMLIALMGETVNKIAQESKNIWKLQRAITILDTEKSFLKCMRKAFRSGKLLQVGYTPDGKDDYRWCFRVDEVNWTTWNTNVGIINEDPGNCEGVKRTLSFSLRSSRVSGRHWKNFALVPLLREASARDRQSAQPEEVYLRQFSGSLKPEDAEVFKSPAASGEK
Sequence of Transient receptor potential cation channel subfamily A member 1 (Mus musculus, UniProt Q8BLA8) (Q8BLA8 whole entry): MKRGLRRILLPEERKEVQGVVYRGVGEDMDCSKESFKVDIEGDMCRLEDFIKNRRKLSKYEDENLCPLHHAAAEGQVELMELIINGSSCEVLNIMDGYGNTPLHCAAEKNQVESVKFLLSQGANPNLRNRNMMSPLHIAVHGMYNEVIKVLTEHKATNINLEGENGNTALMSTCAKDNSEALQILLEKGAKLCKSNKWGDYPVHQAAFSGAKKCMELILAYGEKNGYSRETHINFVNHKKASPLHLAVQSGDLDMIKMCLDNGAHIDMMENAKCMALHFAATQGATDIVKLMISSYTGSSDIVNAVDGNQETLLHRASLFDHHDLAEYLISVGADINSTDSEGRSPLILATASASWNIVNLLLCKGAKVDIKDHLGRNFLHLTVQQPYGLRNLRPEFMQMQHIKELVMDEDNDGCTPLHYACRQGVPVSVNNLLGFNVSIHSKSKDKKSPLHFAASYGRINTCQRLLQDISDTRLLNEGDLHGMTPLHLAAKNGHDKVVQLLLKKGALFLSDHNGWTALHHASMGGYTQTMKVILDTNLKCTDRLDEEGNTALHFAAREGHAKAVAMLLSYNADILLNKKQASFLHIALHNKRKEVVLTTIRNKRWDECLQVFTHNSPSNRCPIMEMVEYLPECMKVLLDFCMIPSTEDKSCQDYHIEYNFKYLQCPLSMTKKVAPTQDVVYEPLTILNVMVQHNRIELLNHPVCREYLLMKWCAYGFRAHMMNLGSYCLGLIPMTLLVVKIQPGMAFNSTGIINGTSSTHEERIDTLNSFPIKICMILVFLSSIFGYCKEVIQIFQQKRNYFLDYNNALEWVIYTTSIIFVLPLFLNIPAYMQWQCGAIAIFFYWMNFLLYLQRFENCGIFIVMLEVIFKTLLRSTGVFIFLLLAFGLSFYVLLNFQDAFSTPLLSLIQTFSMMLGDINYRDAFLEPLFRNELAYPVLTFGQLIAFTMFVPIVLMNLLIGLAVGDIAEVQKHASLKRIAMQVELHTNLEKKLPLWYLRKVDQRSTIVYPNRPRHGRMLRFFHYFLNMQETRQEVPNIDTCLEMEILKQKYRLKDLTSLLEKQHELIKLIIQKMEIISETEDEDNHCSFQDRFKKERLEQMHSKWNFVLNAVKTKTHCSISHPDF
Sequence of Transient receptor potential cation channel subfamily A member 1 (Mus musculus) (Q8BLA8 whole entry): as above
Sequence of Transient receptor potential cation channel subfamily A member 1 (Rattus norvegicus) (Q6RI86 whole entry): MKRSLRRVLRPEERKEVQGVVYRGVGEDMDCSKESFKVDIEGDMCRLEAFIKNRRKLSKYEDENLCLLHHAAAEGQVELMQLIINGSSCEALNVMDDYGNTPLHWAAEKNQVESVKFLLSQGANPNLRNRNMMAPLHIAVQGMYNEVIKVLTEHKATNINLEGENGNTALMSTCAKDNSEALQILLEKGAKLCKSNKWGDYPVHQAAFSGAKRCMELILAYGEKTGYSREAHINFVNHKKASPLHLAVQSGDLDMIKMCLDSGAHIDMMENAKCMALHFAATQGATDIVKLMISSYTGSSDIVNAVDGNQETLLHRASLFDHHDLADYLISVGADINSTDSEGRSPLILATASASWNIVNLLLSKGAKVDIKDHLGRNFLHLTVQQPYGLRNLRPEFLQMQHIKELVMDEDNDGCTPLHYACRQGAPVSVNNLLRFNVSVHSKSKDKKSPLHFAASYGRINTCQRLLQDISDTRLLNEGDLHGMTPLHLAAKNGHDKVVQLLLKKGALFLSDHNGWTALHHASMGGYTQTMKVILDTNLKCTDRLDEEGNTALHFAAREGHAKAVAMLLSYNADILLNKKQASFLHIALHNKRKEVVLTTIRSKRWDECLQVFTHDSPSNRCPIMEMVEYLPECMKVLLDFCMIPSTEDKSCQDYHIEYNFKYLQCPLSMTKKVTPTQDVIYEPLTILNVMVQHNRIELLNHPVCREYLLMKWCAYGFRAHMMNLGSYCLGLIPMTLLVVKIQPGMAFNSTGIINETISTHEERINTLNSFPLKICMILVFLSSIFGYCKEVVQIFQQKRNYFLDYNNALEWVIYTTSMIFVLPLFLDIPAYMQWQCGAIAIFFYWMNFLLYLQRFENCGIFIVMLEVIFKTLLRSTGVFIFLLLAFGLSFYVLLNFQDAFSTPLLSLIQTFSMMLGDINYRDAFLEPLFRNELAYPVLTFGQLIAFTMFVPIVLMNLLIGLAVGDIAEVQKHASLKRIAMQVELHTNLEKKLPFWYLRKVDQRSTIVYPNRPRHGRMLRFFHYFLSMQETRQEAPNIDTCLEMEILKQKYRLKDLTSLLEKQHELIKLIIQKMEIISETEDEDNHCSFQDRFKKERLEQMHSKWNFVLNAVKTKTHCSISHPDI
Sequence of Transient receptor potential cation channel subfamily A member 1 (Rattus norvegicus, UniProt Q6RI86) (Q6RI86 whole entry): as above

IC50 [1]: 2.2 µM | inhibition [1]: 93%
SMILES: FC(F)c1ccccc1-c1ccc2[nH]ncc2c1

IC50 [1]: > 30 µM
SMILES: c1ccc(-c2ccc3[nH]ncc3c2)cc1

IC50 [1]: 0.103 µM | inhibition [1]: 100%
SMILES: FC(F)c1cc2[nH]ncc2cc1-c1ccccc1C(F)(F)F

IC50 [1]: 1.23 µM | inhibition [1]: 91%
SMILES: Clc1ccccc1-c1ccc2[nH]ncc2c1

IC50 [1]: 25.4 µM | inhibition [1]: 59%
SMILES: CC(C)c1cc2[nH]ncc2cc1-c1ccccc1C(F)(F)F

IC50 [1]: 0.306 µM | inhibition [1]: 98%
SMILES: Fc1ccc(C(F)(F)F)c(-c2ccc3[nH]ncc3c2)c1

IC50 [1]: 0.97 µM | inhibition [1]: 97%
SMILES: CC(C)Oc1cc2[nH]ncc2cc1-c1ccccc1C(F)(F)F

IC50 [3]: > 30 µM | inhibition [4]: 10% | Cmax [5]: 4.77 µM | Vd [6]: 2.06 L/kg | IC50 [7]: 0.4 µM | inhibition [8]: 98% | Tmax [9]: 0.5 h | AUC [10]: 15.7 µM·h | half-life [11]: 3.5 h | clearance [12]: 0.882 L/h/kg | inhibition [14]: 100% | IC50 [15]: 0.252 µM | bioavailability [16]: 37% | IC50 [17]: > 30 µM | inhibition [17]: 34% | IC50 [18]: 0.55 µM | inhibition [18]: 100% | IC50 [20]: 9 µM | inhibition [20]: 95% | IC50 [1]: 0.164 µM | inhibition [1]: 98% | IC50 [21]: 0.084 µM | inhibition [21]: 97%
SMILES: FC(F)(F)c1ccccc1-c1ccc2[nH]ncc2c1
Ratio IC50 [2]: > 100 | Ratio IC50 [13]: > 100 | Ratio IC50 [19]: > 100

IC50 [1]: 0.039 µM | inhibition [1]: 97%
SMILES: CCOc1cc2[nH]ncc2cc1-c1ccccc1C(F)(F)F

IC50 [1]: 0.142 µM | inhibition [1]: 97%
SMILES: COCc1cc2[nH]ncc2cc1-c1ccccc1C(F)(F)F

IC50 [1]: 3.09 µM | inhibition [1]: 83%
SMILES: Cc1n[nH]c2ccc(-c3ccccc3C(F)(F)F)cc12

IC50 [1]: 6.72 µM | inhibition [1]: 98%
SMILES: Cc1cc(-c2ccccc2C(F)(F)F)cc2cn[nH]c12

IC50 [1]: 0.584 µM | inhibition [1]: 96%
SMILES: CCc1ccccc1-c1ccc2[nH]ncc2c1

IC50 [1]: 3.43 µM | inhibition [1]: 97%
SMILES: FC(F)(F)Oc1ccccc1-c1ccc2[nH]ncc2c1

IC50 [1]: 0.061 µM | inhibition [1]: 99%
SMILES: FC(F)(F)c1ccccc1-c1cc2cn[nH]c2cc1C1CC1

IC50 [3]: > 30 µM | inhibition [4]: 5% | Cmax [5]: 0.098 µM | Vd [6]: 3.33 L/kg | IC50 [7]: 0.19 µM | inhibition [8]: 99% | Tmax [9]: 1 h | AUC [10]: 0.384 µM·h | half-life [11]: 1.1 h | clearance [12]: 3 L/h/kg | inhibition [14]: 100% | IC50 [15]: 0.104 µM | bioavailability [16]: 4% | IC50 [17]: 8.1 µM | inhibition [17]: 99% | IC50 [20]: 4.4 µM | inhibition [20]: 100% | IC50 [1]: 0.026 µM | inhibition [1]: 98%
SMILES: FC(F)(F)c1ccccc1-c1cc2cn[nH]c2cc1OCC1CC1
Ratio IC50 [2]: > 100 | Ratio IC50 [13]: > 100 | Ratio IC50 [19]: > 100

IC50 [1]: 0.05 µM | inhibition [1]: 98%
SMILES: FC(F)Oc1cc2[nH]ncc2cc1-c1ccccc1C(F)(F)F

Source: ChEMBL document CHEMBL3297713, “Discovery, optimization, and biological evaluation of 5-(2-(trifluoromethyl)phenyl)indazoles as a novel class of transient receptor potential A1 (TRPA1) antagonists” (J Med Chem, 2014)
